The source made the active and inactive calls.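 How the source made its calls, unless noted: active means inhibition of the reporter signal at or above 50%; inactive means inhibition below 50%.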
Columns and labels:
[1] = inhibitors of TNFa-induced NFkB p65 translocation, primary screen, imaging, HUVEC, MLSMR starter and 10KST1 sets (AID 438;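 active means inhibition above 20% together with a positive visual image hit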;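 further: compound added about 3h40 before a 20 min TNFalpha stimulation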;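 on inhibition: signal is the nuclear over cytoplasmic p65 intensity ratio per well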); settings: HUVEC TNFa-induced p65 nuclear translocation; cell count: measured here: nuclei count (cytotoxicity indicator), at 2.08 µM; inhibition: at 2 µM, stronger effect = higher value, 0% TNFa-plus-vehicle, 100% no-TNFa wells
[2] = reduction of polyQ htt aggregates in cells – imaging, exon1htt(103Q)mCFP cells, high-content imaging, primary screen (AID 483;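 active means visual image review flags a hit and inhibition of aggregation exceeds 20%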;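 further: compound exposure lasted 3 days before fixation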;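 on nuclei count: percent of the per-plate median nuclei count of sample wells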); settings: exon1htt(103Q)mCFP cell line, aggregate imaging, at 2 µM; inhibition of aggregation: stronger effect = higher value; nuclei count: measured here: cell count, toxicity
[3] = endothelial E-selectin expression blockers – imaging, HUVEC, immunofluorescence, MLSMR starter and 10KST1 sets, primary screen (AID 487;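 active means visually confirmed hit in the image check and inhibition above 20%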;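 on inhibition: signal is fraction of cell area covered by stained E-selectin grains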;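 on nuclei count: 100% = median nuclei count of all wells on the same plate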); settings: HUVEC TNFalpha-induced E-selectin immunofluorescence imaging, at 2 µM; inhibition: stronger effect = higher value; nuclei count: measured here: cell number, toxicity
[4] = target: Voltage-gated potassium channel subunit beta-2 (Rattus norvegicus) (UniProt P62483); assay: inhibitors of rat Kvbeta2 reductase activity – biochemical, NADPH fluorescence, primary screen (AID 622;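 active means fluorescence slope higher than the sample average by over 3 SD, cut at about -0.22 in these data, passing the limit was not always enough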;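 further: slope of raw intensity against log time taken from 70 to 1610 s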); settings: recombinant KvBeta, 4-cyanobenzaldehyde reduction, at 10 µM, stronger effect = higher value
Chain of Voltage-gated potassium channel subunit beta-2 (Rattus norvegicus) (P62483 whole entry, looked up): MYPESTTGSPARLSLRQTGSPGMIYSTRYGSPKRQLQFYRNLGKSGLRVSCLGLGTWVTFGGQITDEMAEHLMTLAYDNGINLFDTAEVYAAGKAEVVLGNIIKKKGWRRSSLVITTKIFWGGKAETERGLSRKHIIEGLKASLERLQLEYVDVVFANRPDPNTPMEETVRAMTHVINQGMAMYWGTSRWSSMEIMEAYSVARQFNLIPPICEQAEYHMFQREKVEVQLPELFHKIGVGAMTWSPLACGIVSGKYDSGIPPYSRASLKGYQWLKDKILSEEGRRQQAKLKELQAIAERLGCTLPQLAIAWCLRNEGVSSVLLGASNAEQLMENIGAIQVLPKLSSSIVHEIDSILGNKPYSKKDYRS

[5] = target: Voltage-gated potassium channel subunit beta-2 (Rattus norvegicus) (UniProt P62483); assay: enhancers of rat Kvbeta2 NADPH turnover – biochemical, NADPH fluorescence, primary screen (AID 623;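 active means NADPH fluorescence slope more negative than the mean of all samples by about 3 SD, 99.7% confidence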;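 further: fluorescence intensity change per second fitted from 20 to 320 s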); settings: Recombinant KvBeta, NADPH fluorescence decrease slope, 10 min; at 10 µM; stronger effect = lower value
[6] = target: Muscarinic acetylcholine receptor M4 (Homo sapiens) (UniProt P08173); assay: M4-linked GIRK flux change, two-sided – cell-based, HEK293 M4/GIRK, thallium flux, BTC-AM, M4 allosteric agonist project, primary screen (AID 625;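 active means fluorescence slope after compound addition differing from the mean of all tested samples at 99.7% confidence, mostly higher but some lower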;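 further: thallium influx through GIRK channels coupled to M4 in HEK293 cells with BTC-AM dye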); settings: at 10 µM, actives lie on both sides
Chain of Muscarinic acetylcholine receptor M4 (Homo sapiens) (P08173 whole entry, looked up): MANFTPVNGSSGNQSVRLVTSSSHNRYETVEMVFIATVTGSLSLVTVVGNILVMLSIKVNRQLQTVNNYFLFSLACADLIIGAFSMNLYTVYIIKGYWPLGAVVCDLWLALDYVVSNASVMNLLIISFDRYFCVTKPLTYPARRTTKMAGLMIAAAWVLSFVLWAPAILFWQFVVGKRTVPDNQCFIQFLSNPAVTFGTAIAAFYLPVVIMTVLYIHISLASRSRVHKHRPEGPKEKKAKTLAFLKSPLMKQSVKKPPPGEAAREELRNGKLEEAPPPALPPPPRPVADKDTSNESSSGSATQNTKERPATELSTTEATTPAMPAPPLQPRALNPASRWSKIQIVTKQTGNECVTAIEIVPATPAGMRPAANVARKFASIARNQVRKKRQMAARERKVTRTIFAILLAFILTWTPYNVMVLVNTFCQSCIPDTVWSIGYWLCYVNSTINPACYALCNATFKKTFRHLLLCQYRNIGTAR
Outline: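 Assay system: HEK293 cells with M4 receptor and GIRK channels / Controls: carbachol and DMSO controls / Schedule: 1 h dye loading, 2 min kinetic read / Technique: kinetic fluorescence with BTC-AM dye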

[7] = blockers of RIG-like receptor reporter activation – cell-based, Sendai virus stimulus, luciferase, 10K MLSCN set, TLR/RLR signaling modifier project, primary screen (AID 602276;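 active means inhibition at or above 50% at 10 µM; inactive means inhibition below 50%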;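 further: firefly luciferase from ISG56 promoter only with Renilla not read in this screen; 0% = Sendai virus plus DMSO and 100% = medium plus DMSO without virus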); settings: HEK293 RL24 IRF3 luciferase reporter, at 10 µM, stronger effect = higher value
[8] = TLR3 IRF3 reporter activation blockers – cell-based, poly I:C stimulus, luciferase, 10K MLSCN set, primary screen (AID 602277); settings: HEK293-TLR3 RL24 IRF3 luciferase reporter, at 10 µM, stronger effect = higher value

| SMILES | cell count [1] | inhibition [1] | inhibition of aggregation [2] | nuclei count [2] | inhibition [3] | nuclei count [3] | fluorescence slope [4] | NADPH fluorescence slope [5] | fluorescence slope [6] | inhibition [7] | inhibition [8] |
| --- | --- | --- | --- | --- | --- | --- | --- | --- | --- | --- | --- |
| CCOC(=O)c1ccc(NC(=O)N2CCN(CCc3ccccc3)CC2)cc1 | 361 | 2.5% (inactive) | 18.6% (inactive) | 84.1% | 20.3% (inactive) | 75.8% | -0.475 (inactive) | -4.1e-05 (inactive) | 0.00422 (inactive) | 6.1% (inactive) | -14.9% (inactive) |
| COc1ccc(Cl)cc1NC(=O)c1oc(C)nc1C | 555 | -0.7% (inactive) | -0.3% (inactive) | 97.4% | -1% (inactive) | 108% | -0.35 (inactive) | -4.4e-05 (inactive) | 0.00568 (inactive) | 25.6% (inactive) | 42.6% (inactive) |
| O=C(CNS(=O)(=O)c1ccc(Br)s1)N1CCN(c2ncccn2)CC1 | 352 | 2.7% (inactive) | 13.7% (inactive) | 101% | -48.3% (inactive) | 86.3% | -0.532 (inactive) | -0.000106 (inactive) | 0.00447 (inactive) | -5.84% (inactive) | -10.7% (inactive) |
| CCCCCn1c(=O)[nH]c2cc(C(=O)NCCCN3CCCCC3)ccc2c1=O | 255 | -2.1% (inactive) | -0.1% (inactive) | 77.4% | -32.3% (inactive) | 109% | -0.298 (inactive) | -5.4e-05 (inactive) | 0.00603 (inactive) | 7.49% (inactive) | 6.91% (inactive) |
| CCN1CCN(c2c(Cl)cccc2NC(=O)c2ccco2)CC1 | 248 | 10.6% (inactive) | -8.4% (inactive) | 77.9% | -12.4% (inactive) | 84.2% | -0.531 (inactive) | -2.5e-05 (inactive) | 0.00466 (inactive) | 1.94% (inactive) | 29.2% (inactive) |
| COc1cccc(Oc2ccc(N)cc2)c1 | 716 | -0.6% (inactive) | 20.3% (inactive) | 102% | -54.1% (inactive) | 97.5% | -0.44 (inactive) | -0.000235 (active) | 0.00432 (inactive) | -0.294% (inactive) | -6.53% (inactive) |
| CC(C)c1ccc(-c2nc(N3CCCCC3)[nH]c(=O)c2C#N)cc1 | 459 | -4.5% (inactive) | -12% (inactive) | 102% | -48.9% (inactive) | 107% | -0.478 (inactive) | -3.9e-06 (inactive) | 0.00632 (inactive) | -5% (inactive) | -1.05% (inactive) |
| CNC(=O)CN(c1cc(C)ccc1OC)S(=O)(=O)c1ccc(C)cc1 | 317 | 5% (inactive) | -22% (inactive) | 107% | 6.9% (inactive) | 105% | -0.563 (inactive) | -1.4e-05 (inactive) | 0.00434 (inactive) | 5.72% (inactive) | 6.94% (inactive) |
| Cc1ccc(-c2csc3nnc(SCC(=O)NCc4ccco4)n23)cc1 | 656 | 5.2% (inactive) | -2.5% (inactive) | 101% | -76.9% (inactive) | 94.1% | -0.556 (inactive) | -2.1e-05 (inactive) | 0.00536 (inactive) | 17.2% (inactive) | 19.3% (inactive) |
| Cc1noc(C)c1S(=O)(=O)N1CCC(C(=O)Nc2ccccn2)CC1 | 281 | -5.2% (inactive) | -0.6% (inactive) | 96.1% | -46% (inactive) | 128% | -0.404 (inactive) | 3.5e-05 (inactive) | 0.00606 (inactive) | 13.8% (inactive) | 21.1% (inactive) |
| Cc1csc(NC(=O)c2sc3nc(-c4cccs4)ccc3c2N)n1 | 340 | -1.9% (inactive) | 30.2% (inactive) | 68.7% | -5.9% (inactive) | 90.5% | -0.0131 (active) | 2.9e-06 (inactive) | 0.0189 (active) | -19.2% (inactive) | -115% (inactive) |
| CCNC(=O)CC1C(=O)N(c2ccccc2)C(=O)N1Cc1ccc(OC)cc1 (stereo not drawn) | 442 | 5.9% (inactive) | -1.6% (inactive) | 69.1% | -289% (inactive) | 92.6% | -0.567 (inactive) | 2e-05 (inactive) | 0.00553 (inactive) | 14.5% (inactive) | 21.8% (inactive) |
| CCC1(CC)C(=O)C(C)(C)C(=O)OC1c1cccs1 (stereo not drawn) | 750 | -8.8% (inactive) | 10.4% (inactive) | 91.1% | -18.3% (inactive) | 110% | -0.454 (inactive) | -4.2e-05 (inactive) | 0.00495 (inactive) | 21.5% (inactive) | 19.6% (inactive) |
| CCCn1c(SCC(=O)Nc2nnc(-c3ccccc3)s2)nnc1-c1ccccn1 | 591 | -5.1% (inactive) | 14.9% (inactive) | 45.4% | 7% (inactive) | 105% | -0.376 (inactive) | 1.2e-05 (inactive) | 0.00563 (inactive) | -15.8% (inactive) | -30% (inactive) |
| Cc1ccc(-c2nc(-c3cccnc3)no2)c(C)c1 | 357 | 4.2% (inactive) | -8% (inactive) | 107% | -54.5% (inactive) | 105% | -0.571 (inactive) | -3.5e-05 (inactive) | 0.00802 (inactive) | -33.6% (inactive) | -111% (inactive) |
| COc1ccc(N2CCN(C(=O)CSc3ccccc3N)CC2)cc1 | 334 | -3% (inactive) | 7.8% (inactive) | 96.1% | -18.9% (inactive) | 106% | -0.501 (inactive) | -0.00016 (inactive) | 0.00478 (inactive) | 4.54% (inactive) | 22.7% (inactive) |
| Cc1cc(=O)n2[nH]c(COc3ccccc3)nc2n1 | 203 | -7.9% (inactive) | 31.3% (inactive) | 101% | -85.5% (inactive) | 91.6% | -0.531 (inactive) | -4.3e-05 (inactive) | 0.00471 (inactive) | 6.61% (inactive) | 14.8% (inactive) |
| O=C(CCN1CCOCC1)Nc1ccc2c(c1)CCC2 | 228 | 5.7% (inactive) | 17.3% (inactive) | 74.9% | -83.8% (inactive) | 140% | -0.442 (inactive) | -5.3e-05 (inactive) | 0.00437 (inactive) | 4.13% (inactive) | -9.22% (inactive) |
| Cc1noc(C)c1S(=O)(=O)NCCN1CCN(c2ccccc2)CC1 | 413 | -5.2% (inactive) | -8.9% (inactive) | 118% | -42.6% (inactive) | 141% | -0.546 (inactive) | 4.8e-05 (inactive) | 0.0066 (inactive) | 12.9% (inactive) | 20.2% (inactive) |
| Cc1cc(NS(=O)(=O)c2ccc(NC(=O)C(C)N3C(=O)c4ccccc4C3=O)cc2)nc(C)n1 (stereo not drawn) | 257 | -2.1% (inactive) | 4.6% (inactive) | 98.5% | -11.1% (inactive) | 90.8% | -0.557 (inactive) | -5.8e-05 (inactive) | 0.00257 (inactive) | 14.9% (inactive) | 18.8% (inactive) |
| O=c1c2ccccc2sn1-c1ccc(S(=O)(=O)N2CCCCC2)cc1 | 539 | -20.9% (inactive) | -8.4% (inactive) | 115% | 53.4% (inactive) | 83.7% | -0.271 (inactive) | -1.7e-05 (inactive) | 0.00829 (inactive) | 3.69% (inactive) | 7.09% (inactive) |
| Cc1nn(-c2ccccc2)c(Cl)c1C1C(C#N)=C(N)OC2=C1C(=O)CC(C)(C)C2 (stereo not drawn) | 378 | 5.6% (inactive) | -4.8% (inactive) | 100% | -110% (inactive) | 113% | -0.577 (inactive) | -3.7e-05 (inactive) | 0.00783 (inactive) | 6.31% (inactive) | 31.1% (inactive) |
| CCCCn1nnnc1SCC(=O)Nc1cccc(C)n1 | 554 | -46.9% (inactive) | 9% (inactive) | 112% | -47.5% (inactive) | 107% | -0.329 (inactive) | -3.8e-05 (inactive) | 0.00669 (inactive) | -10.8% (inactive) | -6.38% (inactive) |
| O=C1CCCc2c1cc(C(=O)NCc1ccco1)c(=O)n2-c1ccc(Cl)cc1 | 220 | 0.8% (inactive) | 5.3% (inactive) | 91.5% | 37.1% (inactive) | 80% | -0.52 (inactive) | -5.7e-05 (inactive) | 0.0047 (inactive) | 10.8% (inactive) | 3.62% (inactive) |
| O=C(CSc1nc2ccccc2n1CC(=O)N1CCCC1)Nc1nccs1 | 676 | 1% (inactive) | -9.6% (inactive) | 99.7% | -3.7% (inactive) | 131% | -0.484 (inactive) | -0.000183 (inactive) | 0.00508 (inactive) | 2.67% (inactive) | 14% (inactive) |
| NC(=O)c1c(-c2ccccc2)oc2ccc(O)cc12 | 380 | -4.7% (inactive) | 11.1% (inactive) | 103% | -104% (inactive) | 92.8% | -0.532 (inactive) | -1.2e-05 (inactive) | 0.00463 (inactive) | -8.7% (inactive) | -13.7% (inactive) |
| CCOc1ccc2cc(C#N)c(SCC(=O)N3CCOCC3)nc2c1 | 386 | 1% (inactive) | 11.7% (inactive) | 97.9% | -46.6% (inactive) | 90.7% | -0.487 (inactive) | -2.5e-05 (inactive) | 0.00448 (inactive) | -22.4% (inactive) | -67% (inactive) |
| CCOC(=O)C1CCN(C(=O)Nc2ccc3snnc3c2)CC1 | 408 | 5.7% (inactive) | 5% (inactive) | 89.8% | -38.5% (inactive) | 107% | -0.206 (inactive) | -2.9e-05 (inactive) | 0.00565 (inactive) | 13.9% (inactive) | 10.8% (inactive) |
